Bioassay records: PubChem BioAssay, several laboratories
A selection: hits, their analogues and other compounds. The true share with any hit is near 2.3%.
CRFR2-BP ag: agonists of human CRF-binding protein/CRF-R2 receptor complex. activation, % at 13.2 µM. HEK293 CRF-R2/CRF-BP, calcium dye fluorescence (FLIPR); percent of saturating CRF peptide response. 350,000 compounds, 0.46% hits;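 active means activation of at least 50%, plus an integration ratio under a set limit after plate pattern correction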
HNF4A DNA FP: change in binding of human HNF4 alpha to DNA. HNF4a-FITC DNA binding, fluorescence polarization, 1 h. activity change, % at 10 µM. 360,000 compounds, 0.3% hits. AID 1224865; in the data active means activity change above about 30%, passing the limit was not always enough
Rpn11 inh: blocks the human proteasome subunit Rpn11 | O00487 | human 26S proteasome, Ub4-pepOG fluorescence polarization; 20S core pre-blocked with epoxomicin | calls only at 20 µM | 360,000 compounds, 0.59% hits | AID 588493;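 active means inhibition at 20 µM, scaled to each plate's controls, above about 33%, limit read from the data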
Target sequence (O00487 whole entry, looked up): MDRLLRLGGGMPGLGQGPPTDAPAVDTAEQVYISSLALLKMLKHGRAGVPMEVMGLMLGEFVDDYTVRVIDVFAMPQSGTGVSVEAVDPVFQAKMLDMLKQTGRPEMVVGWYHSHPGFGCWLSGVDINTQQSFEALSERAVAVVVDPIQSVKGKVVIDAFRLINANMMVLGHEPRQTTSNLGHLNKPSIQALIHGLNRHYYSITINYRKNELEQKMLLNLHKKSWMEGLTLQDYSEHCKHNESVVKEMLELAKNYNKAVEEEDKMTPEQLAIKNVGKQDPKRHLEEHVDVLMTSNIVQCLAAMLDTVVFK
TPT1 inhibitor: C. albicans TPT1 enzyme inhibition. recombinant caTPT1, FP RNA substrate dephosphorylation. inhibition, % at 5 µM. 300,000 compounds, 0.81% hits;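 active means inhibition above the mean of all tested compounds plus 3 SD, set per screening campaign, cut at about 24% in these data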
CRFR2-BP antag: antagonists of CRF-binding protein/CRF-R2 receptor complex; inhibition, % at 11.8 µM; 350,000 compounds, 0.59% hits; AID 588475; HEK293 CRF-R2/CRF-BP, CRF-induced calcium fluorescence;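 active means inhibition of the ligand-induced calcium signal above about 50% at the single tested concentration, limit read from the data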
CSN inh: blocks human CSN-mediated cullin deneddylation. Q92905. Purified CSN, SCF-Nedd8-OG deneddylation, fluorescence polarization. inhibition, % at 12.5 µM. 360,000 compounds, 0.38% hits. AID 651999;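 active means pattern-corrected inhibition above about 35%, with an unprinted fluorescence ratio check between 0.5 and 1.5, limit read from the data, passing the limit was not always enough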
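Material: purified human Csn5 enzyme expressed in HEK293T cells / Medium: Tris buffer pH 7.5, NaCl, DTT, Tween-20, trehalose, ovalbumin / Compound dosing: 12.5 µM single point / Schedule: 90 min incubation of compound, enzyme and substrate at room temperature / Signal: fluorescence polarization of the substrate / Control set: no-enzyme wells high, enzyme-with-substrate wells low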
caTPT1 confirm: TPT1 (C. albicans) inhibition, confirmation; 2,400 compounds, 74% hits; AID 2149; recombinant caTPT1, fluorescence polarization, RNase T1 coupled; inhibition, % at 5 µM; shares compounds with TPT1 inhibitor;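 active means inhibition above the primary screen limit, the mean inhibition of all tested compounds plus 3 SD, cut at about 25% in these data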
RNase T1 counter: counter-screen for TPT1 inhibitors: inhibitors of Aspergillus oryzae RNase T1 | inhibition, % at 5 µM | shares compounds with TPT1 inhibitor | AID 2153 | 2,400 compounds, 83% hits | RNase T1 cleavage, fluorescence polarization, 1536-well;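 active means inhibition above the solvent-only control well mean plus 3 SD, limit set per screening run, cut at about 23% in these data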;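 further: inhibitors block cleavage so intact labeled substrate keeps polarization high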
Target sequence (P00651 whole entry, looked up): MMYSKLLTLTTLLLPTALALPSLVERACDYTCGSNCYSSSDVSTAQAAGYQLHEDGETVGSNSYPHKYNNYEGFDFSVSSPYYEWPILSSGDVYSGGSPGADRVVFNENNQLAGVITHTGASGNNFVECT
Of the large screens only hits and unclear results are named; the others gave an inactive call (follow-up assays come after a bar, where shown).

O=C(CC1Nc2ccccc2NC1=O)c1ccccc1 (stereo unspecified)	TPT1 inhibitor 73.0 (no result: CRFR2-BP ag, HNF4A DNA FP, Rpn11 inh, CRFR2-BP antag, CSN inh) | caTPT1 confirm 62.3 | RNase T1 counter 73.1
COC(=O)C(=O)C/C(=N/Nc1ncnc2ccccc12)c1ccc(Cl)cc1	TPT1 inhibitor 58.5 | caTPT1 confirm inactive | RNase T1 counter inactive
Cc1cc2ncc(-c3cccc(Cl)c3)cn2n1	none
Nc1ccc2c(c1)CCC2=O	TPT1 inhibitor 24.5 | caTPT1 confirm inactive | RNase T1 counter 27.7
O=C(N/C=C/c1ccco1)Nc1cccc(Cl)c1	TPT1 inhibitor 34.3 | caTPT1 confirm inactive | RNase T1 counter inactive
COc1ccc(N(C(=O)c2ccncc2)S(=O)(=O)c2ccccc2)cc1	none
Cc1nn(CCc2nn[nH]n2)c2nc(-c3ccc(C4CCCCC4)cc3)cc(C(F)(F)F)c12	CRFR2-BP antag 87.2
Cn1c(N)c(-c2ccccc2)c2ccc([N+](=O)[O-])cc2c1=O	CRFR2-BP ag 123.2, HNF4A DNA FP 98.8, TPT1 inhibitor 84.2 (not shown: Rpn11 inh) | caTPT1 confirm 89.0 | RNase T1 counter 91.5
O=C(Nc1cc([N+](=O)[O-])ccc1O)NC1CCS(=O)(=O)C1 (stereo unspecified)	none (no result: TPT1 inhibitor)
CCN(CC)c1ccc(/C=C(/C#N)c2nc3ccccc3[nH]2)c(OC(C)C)c1	CRFR2-BP ag 158.2, TPT1 inhibitor 163.4 (not shown: Rpn11 inh) | caTPT1 confirm 163.1 | RNase T1 counter 149.0
CN1CCN(c2ccc(CNC(=O)c3ccc(-c4cnn(C)c4)c4ccoc34)cc2)CC1	none (no result: CRFR2-BP ag, TPT1 inhibitor, CRFR2-BP antag)
N#Cc1c(-c2ccccc2)nc(SCC(=O)N(c2ccccc2)c2ccccc2)[nH]c1=O	TPT1 inhibitor 33.6 | caTPT1 confirm inactive | RNase T1 counter inactive
CCCCCCc1cc2cc(S(=O)(=O)c3ccc(Cl)cc3)c(=O)oc2cc1O	none
Cc1ccc(N/C=C/c2onc(C)c2[N+](=O)[O-])cc1	TPT1 inhibitor 49.0 | caTPT1 confirm 55.6 | RNase T1 counter 68.3
CC1(C)CC(=O)C(C=NCC2CCNCC2)=C(O)C1	none
COc1ccc(C(=O)N/N=C/c2sc3ccccc3c2O)cc1	CRFR2-BP ag 50, TPT1 inhibitor 139 (not shown: Rpn11 inh) | caTPT1 confirm 145 | RNase T1 counter 135
CSc1nsc(/C=C/Nc2ccc(C)c(C)c2)c1C#N	TPT1 inhibitor 34.2 (not shown: Rpn11 inh) | caTPT1 confirm 66.3 | RNase T1 counter 85.0
CN(C)c1ccc(/C=N/NC(=O)c2ccc(CN3C(=O)c4cccc5cccc3c45)cc2)cc1	none (no result: CRFR2-BP ag, HNF4A DNA FP, Rpn11 inh, CRFR2-BP antag, CSN inh)
COc1ccc(C(=O)c2sc3nc(-c4ccc(OC)cc4)ccc3c2N)cc1	TPT1 inhibitor 54 | caTPT1 confirm 83 | RNase T1 counter 91
CCc1ccc(N=C2NC(=O)/C(=C/c3cc(OC)c(O)c(OC)c3)S2)cc1	none (not shown: Rpn11 inh, TPT1 inhibitor)
COc1ccc(/C=C/C(=O)NCc2ccc(F)cc2)cc1S(=O)(=O)N1CCOCC1	none
N#Cc1c(-c2ccco2)cc(-c2cccnc2)nc1N	none
COc1cc(/C=C/c2cc(C(F)(F)F)[nH]c(=O)n2)cc(OC)c1OC	none (no result: TPT1 inhibitor)
COc1cc(-c2cc(N)n(S(=O)(=O)c3ccccc3)n2)cc(OC)c1OC	none
CN(C)CCNC(=O)c1c(O)c2c([nH]c1=O)CCCC2	TPT1 inhibitor 36.9 | caTPT1 confirm inactive | RNase T1 counter 25.0
CC(C)CN(C(=O)CN1CCc2ccccc21)c1c(N)n(CC(C)C)c(=O)[nH]c1=O	HNF4A DNA FP 32.2 (not shown: Rpn11 inh)
CN1CCc2c(sc(/N=C/c3c[nH]c4ccccc34)c2C#N)C1	TPT1 inhibitor 44 (not shown: Rpn11 inh) | caTPT1 confirm 43 | RNase T1 counter 53
CCOC(=O)c1ccc(N2CC(O)=C(c3nc4ccccc4c(=O)[nH]3)C2=N)cc1	TPT1 inhibitor 46.6 | caTPT1 confirm 40.8 | RNase T1 counter 52.4
CN1/C(=C\C=C2/SC(=S)N(CC(=O)O)C2=O)C(C)(C)c2ccccc21	CRFR2-BP ag 263.1, TPT1 inhibitor 78.6 (not shown: Rpn11 inh) | caTPT1 confirm 74.5 | RNase T1 counter 78.3
Nc1c(-c2ccccc2)nc(Cl)nc1-c1ccccc1	none
